Laboratory results taken from ChEMBL document CHEMBL2062525, “Substituted 3-(5-imidazo[2,1-b]thiazolylmethylene)-2-indolinones and analogues: synthesis, cytotoxic activity, and study of the mechanism of action” (J Med Chem, 2012).
Activity calls are given as the source filed them.

Experiments:
[1] = Cytotoxicity against human melanoma cells after 48 hrs; format: functional; settings: Melanoma cell
In short: (§1)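 NCI 60-cell panel subpanel lines; compounds first screened at a single 10−5 M, then those passing threshold tested in five-concentration assay over 10−9 to 10−4 M (some to 10−3 M), 48 h exposure. Growth relative to untreated control measured as cell protein; GI50, TGI and LC50 derived; some values are means of two experiments.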

HT-29 [2] = assay: Induction of apoptosis in human HT-29 cells assessed as increase in caspase activity at 500 nM after 48 hrs by fluorometry; format: functional, cell-based
In short: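 Cells exposed 48 h to 500 nM; DEVD-cleaving caspase (DEVDase) activity measured fluorometrically in cell extracts; mean ± s.e.m. of four determinations.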

HT-29 [3] = assay: Induction of apoptosis in human HT-29 cells at 100 nM after 24 hrs by trypan blue exclusion assay; format: functional, cell-based
In short: (§2)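 HT-29 cells plated at 2×10^4 cells/cm2, treated 24 h in triplicate (DMSO 0.01%; DMSO-only controls); viable cells counted by trypan blue exclusion; mean ± s.e.m. of three determinations.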

[4] = Cytotoxicity against human breast cancer cells after 48 hrs; format: functional; settings: Cancer cell lines; in short: as §1
[5] = Cytotoxicity against human ovarian cancer cells after 48 hrs; format: functional; settings: Cancer cell lines; in short: as §1
HT-29 [6] = assay: Induction of apoptosis in human HT-29 cells assessed as chromatin condensation by propidium iodide staining method; format: functional, cell-based
In short: (§3)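 HT-29 cells on glass coverslips (1×10^4 cells/cm2), treated 24 h; fixed in 3% paraformaldehyde, ethanol-permeabilized; nuclei stained with PI and viewed by laser scanning confocal microscopy for chromatin condensation and nuclear fragmentation; representative of three experiments.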

[7] = Cytotoxicity against human prostate cancer cells after 48 hrs; format: functional; settings: Cancer cell lines
In short: (§4)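 NCI 60-cell panel (subpanels include leukemia and prostate). […] Percent growth relative to untreated control; some repeats averaged over two experiments.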

Bos taurus = organism: Bos taurus; assay: Displacement of [3H]colchicine from bovine brain tubulin at 5 uM after 10 mins
HT-29 [8] = assay: Induction of apoptosis in human HT-29 cells assessed as nuclear fragmentation by propidium iodide staining method; format: functional, cell-based; in short: as §3
HT-29 [9] = assay: Induction of apoptosis in human HT-29 cells assessed as increase in early apoptotic cells after 24 hrs by annexin-V-FLUOS and propidium iodide staining based flow cytometry (reference value: 3.9%); format: functional
[10] = Cytotoxicity against human renal cancer cells after 48 hrs; format: functional; settings: Cancer cell lines; in short: as §1
NSCLC = assay: Cytotoxicity against human NSCLC cells after 48 hrs; format: functional; in short: as §1
[11] = Cytotoxicity against human CNS cancer cells after 48 hrs; format: functional; settings: Cancer cell lines; in short: as §1
HT-29 [12] = assay: Induction of cell cycle arrest in human HT-29 cells assessed as increase in p21 expression after 24 hrs by immunofluorescence confocal microscopy; format: functional, cell-based
In short: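 On coverslips, HT-29 cells were treated 24 h, fixed with 3% paraformaldehyde, permeabilized with 70% ice-cold ethanol, stained with anti-p21 then FITC secondary (1 h, room temperature each), nuclei counterstained with PI; confocal microscopy; representative of three experiments.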

[13] = Inhibition of bovine brain tubulin assembly after 20 mins; design: species or system Bos taurus
HT-29 [14] = assay: Cell cycle arrest in human HT-29 cells assessed as increase of cell population at G2/M phase at 500 nM after 24 hrs by flow cytometry; format: functional, cell-based
In short: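 HT-29 cells in RPMI 1640 with 10% FBS, 2 mM L-glutamine, 37 °C, 5% CO2; treated 24 h, DMSO 0.01% in medium. Fixed in 70% ethanol at −20 °C ≥12 h, RNase A (10 μg/mL) 30 min at 37 °C, DNA stained with PI (50 μg/mL), flow cytometry; one experiment representative of three.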

HT-29 [15] = assay: Induction of apoptosis in human HT-29 cells at 500 nM after 24 hrs by trypan blue exclusion assay; format: functional, cell-based; in short: as §2
[16] = target: AMP-activated protein kinase, AMPK (Homo sapiens) (UniProt P54646+O43741+P54619+Q9UGJ0+Q9Y478+Q13131+Q9UGI9); assay: Inhibition of AMPK phosphorylation at Thr172 in human HeLa cells at 1 uM after 3 hrs by Western blotting analysis; format: cell-based
In short: (§5)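 HeLa cells in RPMI 1640 with 10% FBS, treated 3 h at 1 μM. Lysates centrifuged 15,000 × g 15 min; 80 μg protein per lane by SDS-PAGE, nitrocellulose transfer, phospho-specific and total primary antibodies, peroxidase anti-rabbit secondary, ECL chemiluminescence.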

[17] = Cytotoxicity against human COLON cells after 48 hrs; format: functional; in short: as §1
HT-29 [18] = assay: Induction of apoptosis in human HT-29 cells assessed as increase in BAX level in mitochondria after 24 hrs by confocal laser microscopic analysis; format: functional, cell-based
In short: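 HT-29 cells treated 24 h with 500 nM; loaded with 150 nM MitoTracker Red CM-H2XRos for 10 min at 37 °C, then fixed, permeabilized, probed with anti-Bax plus FITC secondary (1 h each, room temperature). Confocal microscopy; colocalization with mitochondria seen as orange pixels.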

HeLa = assay: Inhibition of Akt phosphorylation at ser473 in human HeLa cells at 1 uM after 3 hrs by Western blotting analysis; format: cell-based; in short: as §5
[19] = target: Serine/threonine-protein kinase mTOR (Homo sapiens) (UniProt P42345); assay: Inhibition of mTOR phosphorylation at ser2448 in human HeLa cells at 1 uM after 3 hrs by Western blotting analysis; format: cell-based; in short: as §5
[20] = target: c-Jun N-terminal kinase, JNK (Homo sapiens) (UniProt P45983+P53779+P45984); assay: Inhibition of JNK phosphorylation at Thr183/Tyr185 in human HeLa cells at 1 uM after 3 hrs by Western blotting analysis; format: cell-based; in short: as §5
HT-29 [21] = assay: Induction of apoptosis in human HT-29 cells assessed as increase in mitochondrial ROS production by dihydroethidium staining based flow cytometry; format: functional, cell-based
In short: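 ROS read-out: HT-29 cells treated 24 h with 500 nM, then loaded with 5 μM dihydroethidium for 30 min at 37 °C; superoxide-derived red fluorescence measured by flow cytometry with logarithmic amplification; representative of three to five experiments.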

[22] = target: Mitogen-activated protein kinase; ERK1/ERK2 (Homo sapiens) (UniProt P27361+P28482); assay: Inhibition of ERK1/2 phosphorylation at Thr202/Tyr204 in human HeLa cells at 1 uM after 3 hrs by Western blotting analysis; format: cell-based; in short: as §5
HT-29 [23] = assay: Induction of apoptosis in human HT-29 cells assessed as loss of mitochondrial membrane potential after 24 hrs by DiOC6 staining based fluorescence assay; format: functional, cell-based
In short: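 Following 24 h treatment at 500 nM, HT-29 cells (1×10^6/mL) were stained with 4 nM DiOC6 for 40 min at 37 °C in the dark, counterstained with PI 5 μg/mL to exclude dead cells; fluorescence by flow cytometry; representative of three to five experiments.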

[24] = target: MAP kinase p38 (Homo sapiens) (UniProt O15264+Q15759+Q16539+P53778); assay: Inhibition of p38 phosphorylation at Thr180/Tyr182 in human HeLa cells at 1 uM after 3 hrs by Western blotting analysis; format: cell-based; in short: as §5
[25] = Cytotoxicity against human leukemia cells after 48 hrs; format: functional; settings: Leukemia cell; in short: as §4

Sequence of Mitogen-activated protein kinase; ERK1/ERK2 (Homo sapiens) (P27361 whole entry, looked up): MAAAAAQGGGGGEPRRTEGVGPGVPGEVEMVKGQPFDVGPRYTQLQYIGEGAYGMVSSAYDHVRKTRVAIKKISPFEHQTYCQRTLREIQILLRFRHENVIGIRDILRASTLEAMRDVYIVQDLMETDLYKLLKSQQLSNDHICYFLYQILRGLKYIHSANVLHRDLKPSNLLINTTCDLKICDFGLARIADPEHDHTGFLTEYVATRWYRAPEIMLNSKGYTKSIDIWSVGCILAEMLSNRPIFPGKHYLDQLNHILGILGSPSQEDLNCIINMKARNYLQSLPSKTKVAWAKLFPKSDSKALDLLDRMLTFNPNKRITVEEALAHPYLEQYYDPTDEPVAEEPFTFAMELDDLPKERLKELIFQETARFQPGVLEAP
Sequence of Mitogen-activated protein kinase; ERK1/ERK2 (Homo sapiens) (P28482 whole entry, looked up): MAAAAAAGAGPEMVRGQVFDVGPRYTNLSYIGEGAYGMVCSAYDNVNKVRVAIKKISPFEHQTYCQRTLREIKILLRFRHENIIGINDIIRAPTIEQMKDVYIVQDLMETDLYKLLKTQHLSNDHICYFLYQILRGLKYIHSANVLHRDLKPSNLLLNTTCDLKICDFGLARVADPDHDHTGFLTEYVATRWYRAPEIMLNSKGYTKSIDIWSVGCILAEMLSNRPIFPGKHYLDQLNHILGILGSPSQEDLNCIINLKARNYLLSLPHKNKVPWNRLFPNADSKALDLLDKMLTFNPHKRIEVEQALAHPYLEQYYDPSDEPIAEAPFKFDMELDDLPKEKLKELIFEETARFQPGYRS

Cc1cn2c(/C=C3/C(=O)Nc4c3ccc3ccccc43)c(C)nc2s1
GI50 [1]: 0.14 µM
TGI [1]: 50.1 µM
Activity (HT-29 [2]): Active
Activity (HT-29 [3]): Active
GI50 [4]: 0.18 µM
LC50 [4]: 50.1 µM
TGI [4]: 5.62 µM
GI50 [5]: 0.85 µM
LC50 (concentration killing 50% of starting cells) [5]: 74.1 µM
TGI [5]: 14.1 µM
Activity (HT-29 [6]): Active
GI50 [7]: 0.21 µM
TGI [7]: 16.2 µM
inhibition (Bos taurus): 49%
Activity (HT-29 [8]): Active
Activity (HT-29 [9]): 12.5%
GI50 [10]: 0.23 µM
TGI [10]: 12 µM
CC50 ([10]; read-out: LC50 (the source's name)): 70.8 µM
GI50 (NSCLC): 0.31 µM
LC50 (NSCLC): 93.3 µM
TGI (NSCLC): 28.2 µM
GI50 [11]: 0.17 µM
LC50 [11]: 74.1 µM
TGI [11]: 5.37 µM
Activity (HT-29 [12]): Active
IC50 [13]: 5.3 µM
Activity (HT-29 [14]): Active
Activity (HT-29 [15]): Active
inhibition [16]: inactive
GI50 [17]: 0.11 µM
TGI [17]: 58.9 µM
Activity (HT-29 [18]): Active
inhibition (HeLa): inactive
inhibition [19]: inactive
inhibition [20]: inactive
Activity (HT-29 [21]): Active
inhibition [22]: inactive
Activity (HT-29 [23]): Active
inhibition [24]: inactive
TGI [25]: 53.7 µM
